Screens: PubChem BioAssay, several laboratories
NF-kB neuron act: raises NF-kB expression in human neuronal cells; NF-kB reporter expression; stronger effect = higher value; fold change at 12.5 µM; hit rate 1.6% among 190,000; AID 1239; in the data active = fold change above about 3.3
STAT1 blocker: reduces IFN-gamma driven STAT1 reporter signal; NIH 3T3 STAT1-luciferase reporter, luminescence; inhibition, % at 5.5 µM; hit rate 0.35% among 200,000;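 active = inhibition above a set limit, the mean inhibition across all tested compounds plus 3 SD, cut at about 34% in these data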;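 also: 0% = IFN-gamma with DMSO and 100% = IFN-gamma with 300 µM nifuroxazide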
STAT3 act-1: STAT3 signaling activation; hit rate 0.91% among 190,000; activation (% of control), % at 5.6 µM; U3A cells, IL-6 STAT3-luciferase reporter, luminescence; 100% = signal with IL-6 EC80 alone;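 active = activation above the screen-wide mean of compound activation plus 3 SD, cut at about 130% in these data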;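 also: 0% = background luminescence of wells with medium and substrate only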
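Material: STAT3-luciferase reporter U3A cells; Probe or stimulus: IL-6 (33 ng/mL); Incubation: compound pre-incubation 1 h before IL-6, then 6 h stimulation at 37 °C; Technique: luminescence from STAT3-driven luciferase reporter; Evaluation: % activation versus median of IL-6-stimulated wells; Controls: IL-6-only high control.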
STAT3 blocker: STAT3 signaling inhibition; hit rate 0.89% among 190,000; AID 862; inhibition, % at 5.5 µM; U3A cells, IL-6 STAT3-luciferase reporter, luminescence; host cell line lacks STAT1;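 active = inhibition above the mean inhibition across all screened compounds plus 3 SD, cut at about 44% in these data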;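 also: 0% = DMSO only wells and 100% = 100 µM nifuroxazide control wells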
STAT1 act-1: STAT1 signaling activation; activation (% of control), % at 5.5 µM; NIH 3T3 STAT1-luciferase reporter, IFN-gamma, luminescence; 100% = IFN-gamma alone, no compound; hit rate 2.6% among 200,000;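 active = activation above the screen-wide mean activation plus 3 SD, cut at about 130% in these data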;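 also: raw ratio to IFN-gamma control signal so 100% means no change and 0% no light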
APP 5'UTR act: APP 5'UTR luciferase reporter activation; hit rate 1% among 190,000; SH-SY5Y APP 5'UTR luciferase reporter, luminescence; zero percent = DMSO vehicle wells; AID 1276; activation, % at 2 µM;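 active = activation above a set limit, based on mean plus 3 SD of controls, cut at about 140% in these data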
STAT3 act-2: STAT3 activation, confirmation assay; shares compounds with STAT3 act-1; U3A STAT3-luciferase reporter, IL-6 potentiation, luminescence; U3A cells lack STAT1; 100 means same as IL-6 alone; potentiation (% of control), % at 5.7 µM; hit rate 64% among 1,200;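 active = percent activation of the STAT3 luciferase reporter above a set limit taken from the earlier primary screen, cut at about 130% in these data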;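 also: 0% = background signal of medium plus substrate and 100% = median of IL-6 with DMSO wells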
NFkB act STAT3ct: NF-kappaB activation in STAT3 activator counter-screen. AID 1309. hit rate 11% among 1,200. activation (% of control), % at 5.7 µM. shares compounds with STAT3 act-1. human cells, NF-kappaB reporter activation; in the data active = activation above about 120%;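 also: reporter induced by TNF-alpha stimulation; 100% = median of stimulated DMSO wells and 0% = no signal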
STAT1 act-2: counter-screen for STAT3 activators: STAT1 activation; shares compounds with STAT3 act-1; NIH 3T3 STAT1-luciferase reporter, IFN-gamma, luminescence; activation (% of control), % at 5.7 µM; hit rate 13% among 1,200; AID 1318;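 active = activation above the solvent-only control well mean plus 3 SD, set per screening run, cut at about 120% in these data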;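 also: 100% = IFN-gamma with DMSO median signal so 100% means no change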
* marks the source's active call; other numbers are inactive results; x = not tested or not shown. Sampled rows, rich in hits. Any-hit rate of the full collection: about 4.9%.

SMILES	NF-kB neuron act	STAT1 blocker	STAT3 act-1	STAT3 blocker	STAT1 act-1	APP 5'UTR act	STAT3 act-2	NFkB act STAT3ct	STAT1 act-2
Cc1ccc(C)c(SCC(=O)OC/C(O)=C(\C#N)c2nc3ccccc3[nH]2)c1	2.2	10	146*	-51	91	4	150*	111	91
O=P1(O)C=C(c2ccccc2)OC(c2ccccc2)=C1	1.6	-7	136*	-35	106	63	145*	118	127*
CC(C)NC(=O)CNc1ccc(C(F)(F)F)cc1[N+](=O)[O-]	0.94	-7	103	-2	104	-9	x	x	x
Cc1c(Cl)cccc1NC(CC(=O)c1ccccc1)C(=O)O (stereo not drawn)	1.4	8	118	-22	93	28	x	x	x
CCOC(=O)Cn1c(=O)c(-c2ccccc2NCc2ccccc2)nc2ccccc21	x	2	136*	-39	98	9	127	98	95
Oc1[nH]c2ccccc2c1/C=N/N1CCCCC1	0.86	-8	145*	-50	107	-3	103	100	103
CC1CC(C)(C)N2C(=O)C3(Nc4ccccc4S3)c3cccc1c32 (stereo not drawn)	0.87	6	107	-1	95	1	x	x	x
COC(=O)c1cc2c(s1)-c1ccccc1CC2	1.3	-21	164*	-64	120	30	150*	112	126*
Cn1c(SCc2nc3ccccc3s2)nnc1-c1cccs1	1	-3	123	-23	102	15	x	x	x
Cc1ccc(Nc2nnc(SC/C(O)=C(\C#N)c3nc4ccccc4[nH]3)s2)c(C)c1	0.78	5	145*	-60	96	-7	151*	106	89
CCOC(=O)CC1C(=O)NCCN1C(=O)c1cc2c(=O)n3cccc(C)c3nc2s1 (stereo not drawn)	1.1	2	164*	-73	99	7	139*	105	99
COC(=O)c1cccc(NC(=O)CCCOc2cccc(C)c2)c1	0.96	-5	136*	-35	104	6	113	105	102
COc1ccc(CCNC(N)=S)cc1OC	1.1	5	106	-3	96	5	x	x	x
Cn1c(CNc2ccccc2O)nc2ccccc21	1.4	0	159*	-65	100	9	179*	107	98
CCCCOP(=O)(OCCCC)C1(NS(=O)(=O)c2ccccc2)C=CC(=O)c2ccccc21 (stereo not drawn)	0.74	0	144*	-55	100	-1	114	102	100
CC(=O)Nc1cccc(N/C=C(\C=O)c2nc3ccccc3o2)c1	0.74	-10	171*	-74	109	46	176*	115	112
CNc1cc([N+](=O)[O-])ccc1N/C=C/C(=O)c1cccs1	0.47	-6	176*	-92	105	3	153*	106	101
COc1ccccc1/C=C/C(=O)Nc1cccc(C(C)=O)c1	1	-11	96	9	109	26	x	x	x
Cc1cc(NC(=O)CSc2nc3c([nH]c4ccccc43)c(=O)n2-c2cccc(C(F)(F)F)c2)no1	1	10	148*	-49	91	19	138*	105	85
CC1CC(CCC(=O)NC(=S)Nc2ccc(Cl)cn2)C(=O)O1 (stereo not drawn)	1	-1	89	18	100	9	x	x	x
O=C(CCNC(=O)Cn1ccc2ccccc2c1=O)NCc1ccccn1	1.2	-7	101	6	105	-2	x	x	x
COC(=O)c1sccc1NC(=O)c1ccc(Br)s1	1.4	10	150*	-50	90	18	146*	104	104
COc1ccc(Nc2nc(C)cc(C)c2C#N)cc1	1.2	0	137*	-44	100	-4	150*	107	112
CC1CC(C)CN(C(=O)C(NS(=O)(=O)c2ccc(Br)s2)c2ccccc2)C1 (stereo not drawn)	1.8	3	109	-13	97	18	x	x	x
CCOC(=O)C1CCN(c2ncnc3c2cnn3-c2ccccc2)CC1	1.2	-12	91	13	111	33	x	x	x
SMILES	NF-kB neuron act	STAT1 blocker	STAT3 act-1	STAT3 blocker	STAT1 act-1	APP 5'UTR act	STAT3 act-2	NFkB act STAT3ct	STAT1 act-2
CCOCCCN1C(=O)CN(C2CCC(C)CC2)C(=O)C1c1ccc(C)cc1 (stereo not drawn)	1.1	2	106	2	98	3	x	x	x
Cc1ccc(C)c(N=Nc2nc3ccccc3n2C)c1	3.9*	-28	176*	-74	126	161*	223*	154*	237*
CCOc1ccc(Br)cc1S(=O)(=O)NCc1ccncc1	1.1	9	94	11	91	4	x	x	x
COc1ccc(-c2nnc(SCc3ccccc3F)o2)cc1OC	2	-13	104	-1	114	91	x	x	x
CCc1ccc(N(C(=O)c2csnn2)C(C(=O)NC(C)(C)C)c2ccccn2)cc1 (stereo not drawn)	1.7	-21	139*	-37	120	5	135*	116	120
Cc1ccc2sc(NC(=O)CN3C(=O)c4ccccc4C3=O)nc2c1C	1.1	13	99	0	88	-7	x	x	x
CNC(=O)CSc1nc2c([nH]c3ccccc32)c(=O)n1CCOC	1.1	14	141*	-52	87	-4	150*	98	91
N#Cc1cnc(SCCc2ccccc2)nc1N	1.2	-26	92	13	124	20	x	x	x
COc1ccc(CNc2ccc3cn[nH]c3c2)c(OC)c1OC	0.81	11	144*	-53	90	-16	129	95	93
COC(=O)CCC(=O)Nc1ccc(C)cc1OC(=O)CCC(=O)OC	0.92	-1	136*	-42	105	9	108	100	98
Cn1c(Cc2c[nH]c3ccccc23)n[nH]c1=S	1.1	2	155*	-54	98	3	133	104	95
COc1ccc(-c2cn3c(C)c(C(=O)NCCN4CCOCC4)sc3n2)cc1	1	-1	132	-34	101	9	x	x	x
COc1cc(CC(=O)OCC(=O)N2CC(=O)Nc3ccccc32)cc(OC)c1OC	1.1	-7	102	1	105	0	x	x	x
Cc1cc(C)n(-c2nc(-c3ccccc3)cs2)n1	2.6	-14	137*	-44	107	x	120	121*	122*
Cc1nnc(SCC(=O)NCc2ccccc2Cl)[nH]c1=O	1.3	-2	105	1	99	-6	x	x	x
Cc1cc(C)nc(SC2CCCCC2O)n1 (stereo not drawn)	1.1	5	136*	-41	97	20	112	97	99
COC(=O)c1sc(Nc2ccccc2)nc1C	1.9	-30	105	0	128	35	x	x	x
